# Experimental data reported in PubChem BioAssay AID2052 (NMMLSC, 2009).
# The whole screen tested about 330,000 compounds, of which about 220 (0.067%) were called active.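 The calls were made as follows: active = response, share of CD8 T cells binding vesicles, and their 90th percentile fluorescence all below set limits (cut at about 80% in these data, passing the limit was not always enough); inactive = the rest, inconclusive results apart.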 The list comes from a sample in which actives are over-represented; it also holds similar structures and randomly drawn compounds.
# Assay: modulators of CD8 T cell-vesicle binding, primary screen, mouse 2C CD8+ T cells, flow cytometry (AID 2052);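 as to double positive events: binding gate set so that unloaded-vesicle control wells show 10% double positive cells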;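 as to response (vesicle binding): values below 100% mean blocked vesicle binding to the CD8+ T cells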
# Details: 2C CD8+ T cell-vesicle binding, at 7 µM, stronger effect = lower value; double positive events: measured here: CD8+ vesicle-bound cell fraction
# Summary of the method: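 material = purified 2C TCR transgenic mouse naive CD8+ T cells | controls = Unloaded micro-vesicles (low), QL9 vesicles with 0.7% DMSO (high) | detection = cytometric PE anti-B7-1 and Alexa647 anti-CD8 signals after 1% paraformaldehyde fixation | incubation = binding step 1.5 h, 37 °C, antibody labelling 20 min, ice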
Structure (SMILES),double positive events [%],response (vesicle binding)
Cc1ccc(S(=O)(=O)NCCC(=O)NC2CCN(Cc3ccccc3)CC2)cc1,42.6,256% (inactive)
CCCn1cc(S(=O)(=O)c2ccc(C)cc2)c(=O)c2cc(OCC)ccc21,38.4,435% (inactive)
CN(CCc1cnn(C)c1)Cc1cn(C)nc1-c1ccccc1F,31.2,291% (inactive)
COc1ccc(OC)c(C(c2nnnn2C(C)(C)C)N2CCc3ccccc3C2)c1 (configuration not stated),55.6,342% (inactive)
CCOC(=O)c1ccccc1NC(=S)N1CCC(C(N)=O)CC1,33.7,285% (inactive)
O=C1CC(Sc2ncn[nH]2)C(=O)N1c1ccccc1 (configuration not stated),46.5,391% (inactive)
C/C(=N\N(C)C)c1ccc(OCCOc2ccc([N+](=O)[O-])cc2)cc1,36.6,389% (inactive)
Cn1ccc(=NC=C(C#N)C#N)c2ccccc21,46.1,136% (inactive)
Cc1cc(Br)ccc1NC(=O)CN(C)C(=O)CN1C(=O)NC2(CCCC2)C1=O,8.3,215% (inactive)
COc1cc(OC)c(-n2cc(-c3ccc(Cl)cc3)[nH]c2=O)cc1Cl,39.5,546% (inactive)
CC(C)c1ccc(N(C(=O)c2ccco2)C(C(=O)NC2CCCC2)c2cccnc2)cc1 (configuration not stated),19.1,176% (inactive)
O=C(c1ccccc1)c1ccc2nc(N3CCCCC3)c3nncn3c2c1,4.3,87.7% (inactive)
O=C(CCc1nnc2ccc(NCc3ccco3)nn12)Nc1cc(F)ccc1F,36.4,186% (inactive)
Cc1ccc(C)c2[nH]c(=O)c(CCNC(=O)CC(C)C)cc12,38.5,832% (inactive)
COc1ccc(C(=O)OCC(=O)NC(=O)CCSc2ccccc2)cc1,48.7,413% (inactive)
CCC(CC)C(=O)Nc1cc(C(=O)OC)cc(C(=O)OC)c1,23.6,410% (inactive)
CN(CC(=O)NCCc1ccc(S(N)(=O)=O)cc1)CC(=O)Nc1ccc(Cl)cc1,39.4,1090% (inactive)
CS(=O)(=O)N1CCc2cc(C(=O)Nc3ccccc3Br)ccc21,35.6,198% (inactive)
CCN(CC(=O)Nc1c(F)cccc1F)C(=O)CN1c2cccc3cccc(c23)S1(=O)=O,43.4,247% (inactive)
CSc1ccccc1C(=O)OCC(=O)N1CCN(C(C)=O)CC1,34.9,823% (inactive)
CC(=O)Nc1ccc(NC(=O)CSC2=NS(=O)(=O)c3ccccc3N2)cc1,46.2,285% (inactive)

Structure (SMILES),double positive events [%],response (vesicle binding)
O=C(Nc1ccc(N2CCCCC2)cc1)c1cc(S(=O)(=O)N2CCOCC2)ccc1F,40.6,316% (inactive)
CCCN1CCN(C(=O)Cn2ncc3ccccc32)CC1,45.8,326% (inactive)
Cc1c(Cl)cccc1NC(=S)NCC(O)c1ccccc1 (configuration not stated),56.7,132% (inactive)
O=C(Nc1ccc(N2CCOCC2)cc1)c1ccc(-c2ccccc2[N+](=O)[O-])o1,30.7,205% (inactive)
Cc1c(NC(=S)NC(=O)CCc2ccccc2)c(=O)n(-c2ccccc2)n1C,1.1,17.6% (active)
CC(=O)N1CCc2cc(S(=O)(=O)NC3CCCCC3)ccc21,27,222% (inactive)
COc1cc(N)c(Cl)cc1C(=O)OCC(=O)c1ccc2c(c1)NC(=O)CO2,29.1,484% (inactive)
CCOC(CNC(=O)C1CCN(S(=O)(=O)c2ccc3nc4c(c(C(=O)O)c3c2)CC(C)CC4)CC1)OCC (configuration not stated),3.9,171% (inactive)
CCOc1ccc(S(=O)(=O)NCc2ccc3c(c2)OCO3)cc1C,23.9,381% (inactive)
Cc1sc2ncnc(SCC(=O)Nc3ccc(CN4CCCC4)cc3)c2c1C,35.3,104% (inactive)
CN(C)C(CNC(=O)c1ccc(OCc2cn3ccccc3n2)cc1)c1ccco1 (configuration not stated),23.9,416% (inactive)
CC(=O)c1cc(-c2ccccc2)n(CCC(=O)NC2CCCCCC2)c1C,47.9,183% (inactive)
CCn1c2c(c3ccc(OC)cc31)CCCC2=O,43.3,241% (inactive)
Cc1cc(C)c(S(=O)(=O)c2cc(F)ccc2C)c(=O)[nH]1,44.2,185% (inactive)
COc1ccc(N(CC(=O)Nc2ccc(C)cc2C)S(=O)(=O)c2ccccc2[N+](=O)[O-])c(OC)c1,61.2,182% (inactive)
COc1cc(/C=C/C(=O)N2CCc3ccccc3C2)cc(OC)c1OC,39.9,216% (inactive)
O=C(NCc1ccc2c(c1)OCO2)c1cc(F)c(F)cc1Cl,11.4,338% (inactive)
NC(=O)C[C@@H]1NC(=O)CNC(=O)c2cc([N+](=O)[O-])cc(I)c2NCCC(C(N)=O)NC1=O (some centres not stated),24.2,474% (inactive)
COc1ccc(/C=C(/NC(=O)c2ccccc2)C(=O)Nc2cccc(C(=O)O)c2)cc1,39.2,259% (inactive)
COc1ccccc1OCCn1c(SCC(N)=O)nc2ccccc21,16,348% (inactive)
O=S(=O)(Nc1ccc(Cl)cn1)c1cnc(Cl)c(Br)c1,15.2,0% (inactive)

Structure (SMILES),double positive events [%],response (vesicle binding)
COCCn1nnnc1C(c1cc2ccc(OC)cc2[nH]c1=O)N1CCc2ccccc2C1 (configuration not stated),16.7,0% (active)
CCc1nc2ccccc2c(C(=O)OC2CCCCC2=O)c1C (configuration not stated),48.4,288% (inactive)
COc1ccc(C(=O)NCc2ccc(C)cc2)cc1S(=O)(=O)N1CCCC1,47.1,276% (inactive)
CCCCCCCC(=O)OC(CN1CCCCCC1)CN1CCCC1=O (configuration not stated),16.5,372% (inactive)
O=C(CSc1ccc(-c2ccccn2)nn1)Nc1ccccc1,12.5,157% (inactive)
Cc1ccc(CNC(=O)COC(=O)C2CCC2)cc1,37.4,742% (inactive)
COc1ccc(NC(C(=O)Nc2cccc(C(C)=O)c2)c2ccccc2)cc1 (configuration not stated),36,198% (inactive)
O=C1C(=O)N(CCN2CCOCC2)C(c2cccc(Cl)c2)/C1=C(/O)c1ccc2c(c1)OCO2 (configuration not stated),10.1,653% (inactive)
COc1ccc(CCNC(=O)CN(c2ccccc2)S(C)(=O)=O)cc1OC,42.8,345% (inactive)
CCc1ccc(-n2c(SCc3cc(=O)n4cc(Br)ccc4n3)nc3[nH]ncc3c2=O)cc1,30.8,314% (inactive)
O=C(Nc1ccc(CSc2ccccc2)cc1)c1ccc(CN2CCOCC2)cc1,48.3,264% (inactive)
O=C1C=C(c2cccc(Br)c2)C[C@@H](c2ccc(F)cc2)C1,26,405% (inactive)
Cc1ccc(C(=O)Nc2ccc(C)c(S(=O)(=O)N(C)C)c2)s1,45.5,218% (inactive)
O=C(c1ccc2c(c1)OCO2)N1CCN(C(=O)c2ccco2)CC1,35.9,148% (inactive)
CCc1cc(CNC(=O)CC2C(=O)NCCN2Cc2ccccc2C(F)(F)F)on1 (configuration not stated),21.1,297% (inactive)
Cc1ccc(NC(=O)CN(C)S(=O)(=O)c2cnc[nH]2)cc1C,18.7,261% (inactive)
CSc1nnc(SCc2nc3sc(C(=O)O)c(C)c3c(=O)[nH]2)s1,37.4,501% (inactive)
Cc1ccc(C(=O)NC2CCCC(C)C2C)cc1S(=O)(=O)N1CCCCC1 (configuration not stated),56.1,659% (inactive)
CN1C(C(=O)NCC2CC2)CC2Cn3c(nc4ccccc43)C21 (configuration not stated),12.7,473% (inactive)
Cn1nnnc1NCc1ccc(Cl)c(Cl)c1,43.7,445% (inactive)
O=C(c1ccco1)N1CCN(CCOc2ccccc2)CC1,23.1,301% (inactive)

Structure (SMILES),double positive events [%],response (vesicle binding)
CCc1ccc(NC(=O)C(=O)N/N=C(\C)CC(=O)NCCOC)cc1,23.6,154% (inactive)
CCOC(=O)c1cccc(NC(=O)C2CCCN(S(=O)(=O)c3cnc[nH]3)C2)c1 (configuration not stated),47.8,586% (inactive)
CCNC(=O)Nc1ccc(S(=O)(=O)Nc2cnc(C)nc2C)cc1,18.1,230% (inactive)
CCCN=C1NC(=O)C(CC(=O)NCCc2ccc(OC)c(OC)c2)S1 (configuration not stated),39.4,112% (inactive)
COC/C=C/C1=CC2=CC(=O)C(C)(OC(=O)CCC(=O)OC)C(=O)C2=CO1 (configuration not stated),30.4,292% (inactive)
COc1ccc(CNc2nnnn2C)cc1,4,0% (active)
CCCn1nnnc1NCc1ccc(OC)cc1,56.3,308% (inactive)
CCc1ccccc1NC(=O)[C@@H]1CCC(=O)N1C1OC(=O)c2c1ccc(OC)c2OC (some centres not stated),15.9,194% (inactive)
O=C(O)c1ccccc1-c1ccccc1C(=O)NCCc1ccccc1,29.9,437% (inactive)
C[C@H](OC(=O)n1ccnc1)[C@@H]1O[C@@]2(C)CCC[C@@H]1O2,24.9,376% (inactive)
CN1C(=O)/C(=C/C=C2\SCCN2C)OC1=S,25.3,177% (inactive)
CCSc1nnc(SCC(=O)NNC(=O)c2ccccc2F)s1,59.2,194% (inactive)
CCN1CCN(C(=O)C2CCN(S(=O)(=O)c3cc(Cl)ccc3Cl)CC2)CC1,29.3,223% (inactive)
CCOc1ccc(CCNC(=O)COC(=O)C2CCN(c3ccc(C(F)(F)F)cn3)CC2)cc1OCC,38.6,818% (inactive)
COc1ccc([N+](=O)[O-])cc1NC(=O)c1ccc(N(Cc2ccccc2C)S(C)(=O)=O)cc1,0.1,6.1% (active)
Cc1cc(C)cc(NC(=O)NC2CCN(CC(=O)Nc3cccc(Cl)c3C)CC2)c1,43.5,437% (inactive)
CCOC(=O)N1CCN(S(=O)(=O)c2ccc3c(c2)C(C)C(=O)N3)CC1 (configuration not stated),29.9,289% (inactive)
COC(=O)C(C(=O)Nc1cccc(C)n1)C1CCCCCC1 (configuration not stated),44.3,158% (inactive)
